From ChEMBL document CHEMBL4480426, “Novel multi-target directed ligands based on annelated xanthine scaffold with aromatic substituents acting on adenosine receptor and monoamine oxidase B. Synthesis, in vitro and in silico studies” (Bioorg Med Chem, 2019)

Target: T1, Adenosine receptor A1 (Rattus norvegicus, UniProt P25099)
T1 sequence (P25099 whole entry): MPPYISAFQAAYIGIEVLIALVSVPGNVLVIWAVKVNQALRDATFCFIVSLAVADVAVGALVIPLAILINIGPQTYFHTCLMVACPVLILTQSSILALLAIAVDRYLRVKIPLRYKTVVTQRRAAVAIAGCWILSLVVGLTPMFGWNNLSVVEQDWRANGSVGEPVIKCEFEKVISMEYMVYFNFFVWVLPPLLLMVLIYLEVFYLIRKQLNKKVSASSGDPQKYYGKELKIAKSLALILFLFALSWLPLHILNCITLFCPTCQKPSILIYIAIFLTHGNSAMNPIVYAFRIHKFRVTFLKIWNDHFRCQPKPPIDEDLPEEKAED
Experiment: Displacement of [3H]CCPA from adenosine A1 receptor in rat brain cortical membranes
Format: cell membranes
Conditions: not given

Question: Which Ki does the source give for Cn1c(=O)c2c(nc3n2CCCN3Cc2ccc(Cl)c(F)c2)n(C)c1=O here?
Answer: > 1000 nM

Question: How did the Ki turn out when Cn1c(=O)c2c(nc3n2CCCN3Cc2cc(Cl)ccc2Cl)n(C)c1=O was run?
Answer: 3020 nM

Question: How did the Ki turn out when COc1ccc(Cl)c(CN2CCCn3c2nc2c3c(=O)n(C)c(=O)n2C)c1F was run?
Answer: 927 nM

Question: With Cn1c(=O)c2c(nc3n2CCCN3Cc2ccc(F)c(Br)c2)n(C)c1=O as the compound, how does the Ki read?
Answer: 4360 nM

Question: With Cn1c(=O)c2c(nc3n2CCCN3Cc2ccc(Br)cc2F)n(C)c1=O as the compound, how does the Ki read?
Answer: 4130 nM

Question: Which Ki does the source give for Cn1c(=O)c2c(nc3n2CCCN3Cc2cc(Br)ccc2F)n(C)c1=O here?
Answer: 486 nM

Question: With Cn1c(=O)c2c(nc3n2CCCN3Cc2ccccc2F)n(C)c1=O as the compound, how does the Ki read?
Answer: 1780 nM

Target: Adenosine receptor A2a (Homo sapiens, UniProt P29274)
Experiment: Displacement of [3H]MSX2 from recombinant human adenosine A2a receptor expressed in HEK293 cells
Format: cell-based
Conditions: not given

Sequence of Adenosine receptor A2a (P29274 whole entry): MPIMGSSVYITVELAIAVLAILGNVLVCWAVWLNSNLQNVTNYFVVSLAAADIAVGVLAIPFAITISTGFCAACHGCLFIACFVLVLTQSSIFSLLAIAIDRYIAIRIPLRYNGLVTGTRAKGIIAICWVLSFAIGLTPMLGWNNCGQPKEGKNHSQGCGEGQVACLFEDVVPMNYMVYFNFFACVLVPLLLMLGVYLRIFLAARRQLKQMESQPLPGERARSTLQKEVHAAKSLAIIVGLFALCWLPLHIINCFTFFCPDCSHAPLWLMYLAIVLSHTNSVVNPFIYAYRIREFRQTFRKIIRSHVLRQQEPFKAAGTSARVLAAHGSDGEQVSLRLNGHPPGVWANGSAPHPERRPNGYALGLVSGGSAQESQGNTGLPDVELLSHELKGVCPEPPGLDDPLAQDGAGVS

Question: Which Ki does the source give for Cn1c(=O)c2c(nc3n2CCCN3Cc2ccc(Cl)c(F)c2)n(C)c1=O here?
Answer: > 1000 nM

Question: Which Ki does the source give for Cn1c(=O)c2c(nc3n2CCCN3Cc2cc(Cl)ccc2Cl)n(C)c1=O here?
Answer: > 1000 nM

Question: For COc1ccc(Cl)c(CN2CCCn3c2nc2c3c(=O)n(C)c(=O)n2C)c1F, which Ki is on record?
Answer: 627 nM

Question: For Cn1c(=O)c2c(nc3n2CCCN3Cc2ccc(F)c(Br)c2)n(C)c1=O, which Ki is on record?
Answer: 8270 nM

Question: Which Ki does the source give for Cn1c(=O)c2c(nc3n2CCCN3Cc2ccc(Br)cc2F)n(C)c1=O here?
Answer: > 1000 nM

Question: Which Ki does the source give for Cn1c(=O)c2c(nc3n2CCCN3Cc2cc(Br)ccc2F)n(C)c1=O here?
Answer: > 1000 nM

Question: With Cn1c(=O)c2c(nc3n2CCCN3Cc2ccccc2F)n(C)c1=O as the compound, how does the Ki read?
Answer: 1210 nM

Target: T2, Adenosine receptor A2b (Homo sapiens, UniProt P29275)
T2 sequence (P29275 whole entry): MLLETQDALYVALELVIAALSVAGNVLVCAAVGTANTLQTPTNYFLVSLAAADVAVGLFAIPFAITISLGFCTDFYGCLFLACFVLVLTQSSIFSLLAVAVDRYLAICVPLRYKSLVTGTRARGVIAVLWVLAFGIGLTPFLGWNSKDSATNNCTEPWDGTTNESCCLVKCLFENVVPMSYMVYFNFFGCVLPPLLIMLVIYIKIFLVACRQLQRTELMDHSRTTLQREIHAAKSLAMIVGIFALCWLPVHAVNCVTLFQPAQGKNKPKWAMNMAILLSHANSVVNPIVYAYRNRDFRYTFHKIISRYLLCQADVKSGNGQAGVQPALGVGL
Experiment: Displacement of [3H]PSB603 from recombinant human adenosine A2b receptor expressed in HEK293 cells
Format: cell-based
Conditions: not given

Question: How did the Ki turn out when Cn1c(=O)c2c(nc3n2CCCN3Cc2ccc(Cl)c(F)c2)n(C)c1=O was run?
Answer: > 1000 nM

Question: For Cn1c(=O)c2c(nc3n2CCCN3Cc2cc(Cl)ccc2Cl)n(C)c1=O, which Ki is on record?
Answer: > 1000 nM

Question: Cn1c(=O)c2c(nc3n2CCCN3Cc2ccc(F)c(Br)c2)n(C)c1=O was tested. Which Ki did it give?
Answer: > 1000 nM

Question: With Cn1c(=O)c2c(nc3n2CCCN3Cc2ccc(Br)cc2F)n(C)c1=O as the compound, how does the Ki read?
Answer: > 1000 nM

Question: How did the Ki turn out when Cn1c(=O)c2c(nc3n2CCCN3Cc2cc(Br)ccc2F)n(C)c1=O was run?
Answer: > 1000 nM

Question: How did the Ki turn out when Cn1c(=O)c2c(nc3n2CCCN3Cc2ccccc2F)n(C)c1=O was run?
Answer: > 1000 nM

Target: T3, Adenosine receptor A3 (Homo sapiens, UniProt P0DMS8)
T3 sequence (P0DMS8 whole entry): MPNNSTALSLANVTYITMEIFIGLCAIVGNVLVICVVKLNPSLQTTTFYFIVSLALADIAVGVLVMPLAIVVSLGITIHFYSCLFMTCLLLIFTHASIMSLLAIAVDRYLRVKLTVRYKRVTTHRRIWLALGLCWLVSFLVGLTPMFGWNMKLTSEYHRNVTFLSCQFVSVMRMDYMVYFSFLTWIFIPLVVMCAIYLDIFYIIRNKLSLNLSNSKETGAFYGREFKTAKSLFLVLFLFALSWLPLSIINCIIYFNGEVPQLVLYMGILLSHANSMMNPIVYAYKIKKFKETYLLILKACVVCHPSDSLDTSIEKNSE
Experiment: Displacement of [3H]PSB11 from recombinant human adenosine A3 receptor expressed in CHO cells
Format: cell-based
Conditions: not given

Question: How did the Ki turn out when Cn1c(=O)c2c(nc3n2CCCN3Cc2ccc(Cl)c(F)c2)n(C)c1=O was run?
Answer: > 1000 nM

Question: With Cn1c(=O)c2c(nc3n2CCCN3Cc2cc(Cl)ccc2Cl)n(C)c1=O as the compound, how does the Ki read?
Answer: > 1000 nM

Question: Cn1c(=O)c2c(nc3n2CCCN3Cc2ccc(F)c(Br)c2)n(C)c1=O was tested. Which Ki did it give?
Answer: > 1000 nM

Question: Which Ki does the source give for Cn1c(=O)c2c(nc3n2CCCN3Cc2ccc(Br)cc2F)n(C)c1=O here?
Answer: > 1000 nM

Question: For Cn1c(=O)c2c(nc3n2CCCN3Cc2cc(Br)ccc2F)n(C)c1=O, which Ki is on record?
Answer: > 1000 nM

Question: With Cn1c(=O)c2c(nc3n2CCCN3Cc2ccccc2F)n(C)c1=O as the compound, how does the Ki read?
Answer: > 1000 nM

Target: T4, Amine oxidase [flavin-containing] A (Homo sapiens, UniProt P21397)
T4 sequence (P21397 whole entry): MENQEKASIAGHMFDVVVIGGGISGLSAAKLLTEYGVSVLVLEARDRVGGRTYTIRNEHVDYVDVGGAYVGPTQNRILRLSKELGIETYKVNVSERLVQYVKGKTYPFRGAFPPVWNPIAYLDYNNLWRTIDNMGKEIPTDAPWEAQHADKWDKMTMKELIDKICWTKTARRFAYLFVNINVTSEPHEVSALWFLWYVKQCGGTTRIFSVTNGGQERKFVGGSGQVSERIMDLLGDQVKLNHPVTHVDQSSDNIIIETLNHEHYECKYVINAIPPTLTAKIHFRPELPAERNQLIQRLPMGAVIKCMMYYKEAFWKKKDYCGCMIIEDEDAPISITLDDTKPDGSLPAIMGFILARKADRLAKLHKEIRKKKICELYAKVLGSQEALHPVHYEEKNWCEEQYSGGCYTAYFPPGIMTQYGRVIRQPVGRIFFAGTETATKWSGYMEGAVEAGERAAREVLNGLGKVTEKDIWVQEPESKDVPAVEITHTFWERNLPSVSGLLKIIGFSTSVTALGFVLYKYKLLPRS
Experiment: Inhibition of recombinant human MAOA expressed in baculovirus infected BTI insect cells using p-tyramine as substrate preincubated for 30 mins followed by substrate addition and measured over 45 mins by horseradish peroxidase-Amplex Red-coupled fluorometric assay
Conditions: not given
Method in brief: (§1)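 Human recombinant MAO-A or MAO-B enzyme. Activity detected fluorometrically with the Amplex Red monoamine oxidase assay.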

Question: For Cn1c(=O)c2c(nc3n2CCCN3Cc2ccc(Cl)c(F)c2)n(C)c1=O, which IC50 is on record?
Answer: > 100000 nM

Question: With COc1ccc(Cl)c(CN2CCCn3c2nc2c3c(=O)n(C)c(=O)n2C)c1F as the compound, how does the IC50 read?
Answer: > 100000 nM

Question: How did the IC50 turn out when Cn1c(=O)c2c(nc3n2CCCN3Cc2ccc(F)c(Br)c2)n(C)c1=O was run?
Answer: > 1000 nM

Question: How did the IC50 turn out when Cn1c(=O)c2c(nc3n2CCCN3Cc2ccc(Br)cc2F)n(C)c1=O was run?
Answer: > 1000 nM

Question: Cn1c(=O)c2c(nc3n2CCCN3Cc2ccccc2F)n(C)c1=O was tested. Which IC50 did it give?
Answer: > 1000 nM

Target: T5, Amine oxidase [flavin-containing] B (Homo sapiens, UniProt P27338)
T5 sequence (P27338 whole entry): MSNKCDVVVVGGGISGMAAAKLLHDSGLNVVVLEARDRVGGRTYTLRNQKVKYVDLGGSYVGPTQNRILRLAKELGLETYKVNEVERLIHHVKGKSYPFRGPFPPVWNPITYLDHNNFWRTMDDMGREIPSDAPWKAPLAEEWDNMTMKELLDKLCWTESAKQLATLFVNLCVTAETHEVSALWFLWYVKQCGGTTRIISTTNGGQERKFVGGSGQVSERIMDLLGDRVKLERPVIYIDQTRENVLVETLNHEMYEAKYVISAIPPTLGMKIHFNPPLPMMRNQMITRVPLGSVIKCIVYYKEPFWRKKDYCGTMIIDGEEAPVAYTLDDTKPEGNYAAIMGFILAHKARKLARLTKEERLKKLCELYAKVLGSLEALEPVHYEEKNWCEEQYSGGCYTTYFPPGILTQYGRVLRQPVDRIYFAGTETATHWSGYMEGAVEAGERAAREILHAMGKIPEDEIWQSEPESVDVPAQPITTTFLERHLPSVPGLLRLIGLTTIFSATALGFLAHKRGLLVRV
Experiment: Inhibition of recombinant human MAOB expressed in baculovirus infected BTI insect cells using p-tyramine as substrate preincubated for 30 mins followed by substrate addition and measured over 45 mins by horseradish peroxidase-Amplex Red-coupled fluorometric assay
Conditions: not given
Method in brief: as §1

Question: Which IC50 does the source give for Cn1c(=O)c2c(nc3n2CCCN3Cc2ccc(Cl)c(F)c2)n(C)c1=O here?
Answer: 264 nM

Question: How did the IC50 turn out when Cn1c(=O)c2c(nc3n2CCCN3Cc2cc(Cl)ccc2Cl)n(C)c1=O was run?
Answer: 758 nM

Question: COc1ccc(Cl)c(CN2CCCn3c2nc2c3c(=O)n(C)c(=O)n2C)c1F was tested. Which IC50 did it give?
Answer: 840 nM

Question: Which IC50 does the source give for Cn1c(=O)c2c(nc3n2CCCN3Cc2ccc(F)c(Br)c2)n(C)c1=O here?
Answer: 346 nM

Question: Cn1c(=O)c2c(nc3n2CCCN3Cc2ccc(Br)cc2F)n(C)c1=O was tested. Which IC50 did it give?
Answer: 426 nM

Question: Which IC50 does the source give for Cn1c(=O)c2c(nc3n2CCCN3Cc2cc(Br)ccc2F)n(C)c1=O here?
Answer: 1180 nM

Question: How did the IC50 turn out when Cn1c(=O)c2c(nc3n2CCCN3Cc2ccccc2F)n(C)c1=O was run?
Answer: 583 nM

Target: T4, Amine oxidase [flavin-containing] A
Experiment: Inhibition of recombinant human MAOA expressed in baculovirus infected BTI insect cells at 1 to 100 uM using p-tyramine as substrate preincubated for 30 mins followed by substrate addition and measured over 45 mins by horseradish peroxidase-Amplex Red-coupled fluorometric assay relative to control
Conditions: 0.75 h
Method in brief: as §1

Question: How did the “inhibition (INH)” value turn out when Cn1c(=O)c2c(nc3n2CCCN3Cc2ccc(Cl)c(F)c2)n(C)c1=O was run?
Answer: 9%

Question: With COc1ccc(Cl)c(CN2CCCn3c2nc2c3c(=O)n(C)c(=O)n2C)c1F as the compound, how does the “inhibition (INH)” value read?
Answer: 16%

Question: How did the “inhibition (INH)” value turn out when Cn1c(=O)c2c(nc3n2CCCN3Cc2ccc(F)c(Br)c2)n(C)c1=O was run?
Answer: 1%

Question: Cn1c(=O)c2c(nc3n2CCCN3Cc2ccc(Br)cc2F)n(C)c1=O was tested. Which “inhibition (INH)” value did it give?
Answer: -2%

Question: For Cn1c(=O)c2c(nc3n2CCCN3Cc2ccccc2F)n(C)c1=O, which “inhibition (INH)” value is on record?
Answer: -1%
